Assay results from ChEMBL document CHEMBL1144541, “Antinociceptive and antiinflammatory activities and QSAR studies on 2-substituted-4,5-diphenyl-1H-imidazoles” (2007).

Columns and labels:
Format in all cases: functional
Rattus norvegicus [1] = assay: Antiinflammatory activity assessed as reduction of carrageenan-induced paw volume in intraperitoneally dosed Wistar rat after 3 hrs; set-up: scale not given: the % may be the effect or the level left
Summary of the method: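 Wistar rats of either sex (120–150 g) were dosed ip with compounds at 9.5–12.58 mg/kg in 0.2% Tween suspension. After 1 h, 0.05 ml of 1.0% w/v carrageenan in 0.9% NaCl was injected into the left hind paw. Paw volume was measured by mercury-displacement plethysmometry before injection and at 1, 2 and 3 h. Percent inhibition of the 3 h swelling was calculated.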

Mus musculus [2] = assay: Antinociceptive activity in ip dosed Swiss albino mouse assessed as latency time after 60 mins by hot plate method
Summary of the method: (§1)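 Swiss albino mice (20–25 g) were housed 7 days at 30 ± 1 °C before testing, in groups of six. Compounds were given ip at 9.5–12.58 mg/kg as a 0.2% Tween suspension. Mice were placed on a 55 ± 0.5 °C hot plate before dosing and at 15, 30, 60 and 120 min after dosing, with a 15 s cut-off. Significance was assessed by Student's t test.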

Mus musculus [3] = assay: Antinociceptive activity in ip dosed Swiss albino mouse assessed as latency time after 120 mins by hot plate method; summary of the method: as §1
Mus musculus [4] = assay: Antinociceptive activity in ip dosed Swiss albino mouse assessed as latency time after 30 mins by hot plate method; summary of the method: as §1
Mus musculus [5] = assay: Antinociceptive activity in ip dosed Swiss albino mouse assessed as latency time after 15 mins by hot plate method; summary of the method: as §1
Mus musculus [6] = assay: Antinociceptive activity in ip dosed Swiss albino mouse assessed as latency time after 60 mins by tail flick method
Summary of the method: (§2)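 Swiss albino mice (20–25 g) received compounds ip at 9.5–12.58 mg/kg in 0.2% Tween suspension. Tail-flick latency to radiant heat was measured, with stimulus intensity set to give a 3–4 s baseline. Readings were taken just before injection and at 15, 30, 60 and 120 min after. Significance was assessed by Student's t test.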

Mus musculus [7] = assay: Antinociceptive activity in ip dosed Swiss albino mouse assessed as latency time by hot plate method; summary of the method: as §1
Rattus norvegicus [8] = assay: Antiinflammatory activity assessed as reduction of carrageenan-induced paw volume in Wistar rat at 10 mg/kg, ip after 3 hrs; details: route intraperitoneal
Mus musculus [9] = assay: Antinociceptive activity in ip dosed Swiss albino mouse assessed as latency time after 15 mins by tail flick method; summary of the method: as §2
Mus musculus [10] = assay: Antinociceptive activity in ip dosed Swiss albino mouse assessed as latency time after 120 mins by tail flick method; summary of the method: as §2
Mus musculus [11] = assay: Antinociceptive activity in ip dosed Swiss albino mouse assessed as latency time by tail flick method; summary of the method: as §2
Mus musculus [12] = assay: Antinociceptive activity in ip dosed Swiss albino mouse assessed as latency time after 30 mins by tail flick method; summary of the method: as §2

C(=C\c1nc(-c2ccccc2)c(-c2ccccc2)[nH]1)/c1ccccc1
Activity (Rattus norvegicus [1]): 55.82% | Activity (Mus musculus [2]): 5.94 s | Activity (Mus musculus [3]): 6.12 s | Activity (Mus musculus [4]): 5.58 s | Activity (Mus musculus [5]): 5.17 s | Activity (Mus musculus [6]): 4.68 s | Activity (Mus musculus [7]): 4.67 s | inhibition in vivo at 10 mg/kg (Rattus norvegicus [8]): 55.8% | Activity (Mus musculus [9]): 4.28 s | Activity (Mus musculus [10]): 4.75 s | Activity (Mus musculus [11]): 4.16 s

COc1ccc(-c2nc(-c3ccccc3)c(-c3ccccc3)[nH]2)cc1
Activity (Mus musculus [12]): 7.45 s | Activity (Rattus norvegicus [1]): 86.05% | Activity (Mus musculus [2]): 9.67 s | Activity (Mus musculus [3]): 10.87 s | Activity (Mus musculus [4]): 7.89 s | Activity (Mus musculus [5]): 5.02 s | Activity (Mus musculus [6]): 9.17 s | Activity (Mus musculus [7]): 4.87 s | inhibition in vivo at 10 mg/kg (Rattus norvegicus [8]): 86% | Activity (Mus musculus [9]): 4.98 s | Activity (Mus musculus [10]): 10.83 s | Activity (Mus musculus [11]): 4.58 s

COc1ccc2c(c1)c(CC(=O)O)c(C)n2C(=O)c1ccc(Cl)cc1 [INDOMETHACIN]
inhibition in vivo at 10 mg/kg (Rattus norvegicus [8]): 95.3%

Clc1ccc(-c2nc(-c3ccccc3)c(-c3ccccc3)[nH]2)cc1
Activity (Mus musculus [12]): 6.92 s | Activity (Rattus norvegicus [1]): 81.4% | Activity (Mus musculus [2]): 8.98 s | Activity (Mus musculus [3]): 10.35 s | Activity (Mus musculus [4]): 7.43 s | Activity (Mus musculus [5]): 4.9 s | Activity (Mus musculus [6]): 8.37 s | Activity (Mus musculus [7]): 4.66 s | Activity (Mus musculus [9]): 4.67 s | Activity (Mus musculus [10]): 10.5 s | Activity (Mus musculus [11]): 4.52 s

Clc1ccccc1-c1nc(-c2ccccc2)c(-c2ccccc2)[nH]1
Activity (Mus musculus [12]): 5.78 s | Activity (Rattus norvegicus [1]): 62.8% | Activity (Mus musculus [2]): 8.2 s | Activity (Mus musculus [3]): 9.01 s | Activity (Mus musculus [4]): 6.25 s | Activity (Mus musculus [5]): 4.62 s | Activity (Mus musculus [6]): 7.27 s | Activity (Mus musculus [7]): 4.67 s | Activity (Mus musculus [9]): 4.14 s | Activity (Mus musculus [10]): 8.85 s | Activity (Mus musculus [11]): 4.2 s
